Sampled rows, rich in hits. Any-hit rate of the full collection: about 2.6%.
OXTR agonist – activates the human oxytocin receptor. AID 2435. actives 0.32% (n = 320,000). CHO-OTR cells, Fluo-8 calcium fluorescence; normalized: DMSO 0%, oxytocin 100%. activation, % at 3 µM. P30559;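 active = activation above the mean of all tested compounds plus 3 SD, cutoff set per screening run, cut at about 20% in these data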;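 also: peak over basal fluorescence ratio from a 100 s FLIPR kinetic read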
Target sequence (P30559 whole entry, looked up): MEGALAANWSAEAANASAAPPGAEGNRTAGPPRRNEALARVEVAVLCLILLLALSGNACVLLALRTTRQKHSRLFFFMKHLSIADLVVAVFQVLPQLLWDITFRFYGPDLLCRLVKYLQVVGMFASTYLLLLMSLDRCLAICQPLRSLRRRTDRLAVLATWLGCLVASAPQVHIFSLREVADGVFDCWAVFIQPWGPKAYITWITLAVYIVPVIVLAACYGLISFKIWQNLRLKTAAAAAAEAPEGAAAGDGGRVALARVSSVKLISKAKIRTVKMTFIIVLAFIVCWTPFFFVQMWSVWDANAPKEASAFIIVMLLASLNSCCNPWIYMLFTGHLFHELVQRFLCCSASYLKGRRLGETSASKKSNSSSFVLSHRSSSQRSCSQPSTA
OX1R antag-1 – blocks the human orexin 1 receptor | inhibition, % at 6.6 µM | OX1R-expressing cells, FRET antagonist read-out | AID 485270 | actives 1.8% (n = 330,000); in the data active = inhibition mostly above about 38%, no sharp cut-off; inactive = mostly below about 40%
V1R ag counter – counter-screen for oxytocin receptor agonists: human V1a receptor agonists. activation, % at 3 µM. actives 0.25% (n = 320,000). P37288. CHO-V1R cells, Fluo-8 calcium fluorescence, agonist mode; 0% DMSO, 100% 3 nM vasopressin. AID 2797;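 active = activation above the mean activation of all tested compounds plus 3 SD, per screening run, cut at about 20% in these data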;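 also: signal is peak over basal fluorescence ratio across a 100 second FLIPR read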
CHO parental Ca – counter-screen: ATP calcium response change in parental CHO cells; parental CHO-K1, ATP-induced calcium, Fluo-8 fluorescence; inhibition, % at 5.6 µM; actives 0.63% (n = 330,000);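 active = inhibition above that plate's mean sample inhibition plus 3 SD, cut at about 26% in these data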
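Test system: untransfected parental CHO cell line. Compound: one dose, 5.6 µM nominal. Detection: intracellular calcium via Fluo-8 no-wash fluorescent dye. Measure: % inhibition. Benchmarks: ATP-challenged DMSO wells low, unchallenged DMSO wells high.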
OX1R antag-2 – human HCRTR1 antagonism; inhibition, % at 5 µM; CHO/OX1R cells, Fluo-8 calcium fluorescence, orexin A; actives 0.43% (n = 330,000); AID 434989;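 active = inhibition above its plate's threshold, mean inhibition of all tested compounds on the plate plus 3 SD, cut at about 37% in these data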
OXTR potentiator – potentiates the human oxytocin receptor response | P30559 | CHO-OTR cells, Fluo-8 calcium fluorescence, potentiator mode; 0% = oxytocin EC15, 100% = EC100 | activation, % at 3 µM | actives 0.061% (n = 320,000) | AID 2445;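 active = activation above that plate's cutoff, the mean activation of tested compounds plus 3 SD, cut at about 6.6% in these data, passing the limit was not always enough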
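Assay system: CHO-OTR cells, human receptor / Also added: oxytocin at about EC15, sub-maximal agonist stimulus / Dosing: single dose, 3.0 µM nominal final compound concentration / Incubation: 6 min pre-incubation, 100 s read / Technique: Fluo-8 calcium dye fluorescence / Read-out: % activation vs EC15 and EC100 oxytocin / Benchmarks: EC15 oxytocin low, 75 nM oxytocin high / Replicates: singlicate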
V1R ag confirm – human V1a receptor agonism, confirmation; shares compounds with V1R ag counter; CHO-V1R cells, Fluo-8 calcium fluorescence, agonist; activation, % at 3 µM; actives 20% (n = 180);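 active = average activation exceeds primary screen hit cutoff, cut at about 21% in these data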;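 also: peak over basal fluorescence ratio during a 100 s FLIPR read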
OXTR ag counter – OXTR agonism, counter-screen for V1R agonists | shares compounds with V1R ag counter | CHO-OTR cells, Fluo-8 calcium fluorescence, agonist | activation, % at 3 µM | actives 10% (n = 180);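 active = mean activation over three repeats above the cutoff from the earlier oxytocin receptor agonist screen, cut at about 20% in these data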;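 also: peak over minimum fluorescence ratio within a 100 second FLIPR read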
Each line names hits and unclear results; the compound was inactive in the other large screens (follow-up assays come after a bar, where shown).

O=C(COC(=O)CCC(=O)c1ccc(F)cc1)Nc1nnc(-c2ccccc2)o1	none
COc1ccc(/C=C/CN2CCC(CO)(Cc3ccccc3Cl)CC2)cc1	V1R ag counter 28.1 | V1R ag confirm inactive | OXTR ag counter inactive
O=C(Nc1ccccc1)Nc1n[nH]c2nnc(-c3ccccc3)c(-c3ccccc3)c12	none
COc1ccccc1CN1C[C@@H]2C[C@@H](c3[nH]c4c(C)cccc4c3C)N3CCC[C@@]23C1=O	V1R ag counter 35 | V1R ag confirm inactive | OXTR ag counter inactive
O=C(c1ccccc1NS(=O)(=O)c1ccc(Cl)cc1)N1CCc2ccccc21	V1R ag counter 21 | V1R ag confirm inactive | OXTR ag counter inactive
Cc1c(NC(=S)NC(=O)Cc2ccccc2)cccc1C(=O)O	none
CC1CN(C(=O)COC(=O)c2cc(Cl)ccc2Cl)CC(C)O1 (stereo not given)	none
COc1ccc(C(=O)c2ccc(Cl)cc2)c2ccccc12	none
Cc1ccc(C)c(C(C)NC(=S)NCc2ccc(F)cc2)c1 (stereo not given)	V1R ag counter 23.7, CHO parental Ca 66.7, OX1R antag-2 41.4 | V1R ag confirm inactive | OXTR ag counter inactive
Cc1ccc(-c2c(C(=O)N/N=C/c3ccco3)nnn2-c2nonc2N)cc1	V1R ag counter 28 | V1R ag confirm inactive | OXTR ag counter inactive
CC1=C([N+](=O)[O-])C(c2ccc(Cl)cc2)NC(=O)N1 (stereo not given)	none
O=C(CSc1ncnc2c1oc1ccccc12)N1CCN(c2ccccc2)CC1	none
COC(=O)C1=C(C)N(Cc2ccccc2)C(=NCCc2c[nH]c3ccccc23)N[C@H]1c1cccc(C(F)(F)F)c1	V1R ag counter 20.3, OX1R antag-2 67.4 | V1R ag confirm inactive | OXTR ag counter inactive
COc1ccc(C(=O)NCC(=O)NCC(=O)OCc2ccc(Cl)cc2)cc1	none
C#CCOCCOCCOCCNc1nc(N2CCN(C(=O)CCCCCCCCCCNC(=O)[C@H](CCCCN)n3cc(CCCC(=O)O)nn3)CC2)nc(N2CCN(C(=O)CCCCCCCCCCNC(=O)[C@@H]([C@H](C)O)n3cc(C)nn3)CC2)n1	V1R ag counter 20.9 | V1R ag confirm inactive | OXTR ag counter inactive
CCOc1cccc(C2C(C(=O)c3ccc(C)o3)=C(O)C(=O)N2c2nccs2)c1 (stereo not given)	V1R ag counter 39 | V1R ag confirm inactive | OXTR ag counter inactive
COc1ccc(N=C2NC(=O)S/C2=C\c2ccc(N(C)C)cc2)cc1	V1R ag counter 21, CHO parental Ca 37 | V1R ag confirm 26 | OXTR ag counter 20
CCOC(=O)N1CCC(NC(=S)Nc2ccc3nc(N4CCN(CC)CC4)cc(C)c3c2)CC1	none
CCOc1ccc(NC(=O)c2cccc(NC(=O)c3ccccc3)c2)cc1	V1R ag counter 50 | V1R ag confirm inactive | OXTR ag counter inactive
Cc1ccc(S(=O)(=O)Nc2ccc3c(c2)ncn3C(C)(C)C)cc1	none
CCc1ccc(NC(=O)N(CCCN2CCOCC2)C(C)c2cc3cccc(OC)c3o2)cc1 (stereo not given)	V1R ag counter 22 | V1R ag confirm inactive | OXTR ag counter inactive
CCOc1ccccc1N1CCN(C(=O)NCc2ccc(C)cc2)CC1	none
COc1ccc(C(=O)Nc2cccc([N+](=O)[O-])c2)cc1Br	none
Cn1c(=O)c2[nH]c(CNCc3ccccc3Cl)nc2n(C)c1=O	none
COc1ccc(CCn2c(C3CCCCC3)nc3c(c(=O)c4ccccc4n3C)c2=O)cc1	V1R ag counter 28 | V1R ag confirm inactive | OXTR ag counter inactive
ONC(=Nc1ccccc1Cl)c1ccccc1Cl	V1R ag counter 20 | V1R ag confirm inactive | OXTR ag counter inactive
O=C(COc1ccc(-c2nnco2)cc1)Nc1ccc(C(F)(F)F)cc1	V1R ag counter 21 | V1R ag confirm inactive | OXTR ag counter inactive
NC(=O)c1ccc(N2CCN(c3ccccc3O)CC2)c([N+](=O)[O-])c1	none
CCC(C)(C)c1ccc(OCCCC[n+]2cccc(C)c2C)c(C(C)(C)CC)c1	V1R ag counter 31, CHO parental Ca 40, OX1R antag-2 52 | V1R ag confirm inactive | OXTR ag counter inactive
Nc1c(C(=O)Nc2nccs2)sc2nc(-c3cccs3)cc(C(F)(F)F)c12	V1R ag counter 34, CHO parental Ca 42, OX1R antag-2 47 | V1R ag confirm 24 | OXTR ag counter 34
CCOC(=O)c1c(NC(=O)CC)sc2c1CCN(Cc1ccccc1)C2	V1R ag counter 21.6 | V1R ag confirm inactive | OXTR ag counter inactive
COc1ccc(-c2ccc(C3C(C#N)=C(N)Oc4n[nH]c(C)c43)o2)cc1 (stereo not given)	V1R ag counter 24 | V1R ag confirm inactive | OXTR ag counter inactive
C#CCOCCOCCOCCNc1nc(N2CCN(C(=O)CCCCCCCCCCNC(=O)Cn3cc(CCCCCN)nn3)CC2)nc(N2CCN(C(=O)CCCCCCCCCCNC(=O)Cn3cc(C[C@@H](C)O)nn3)CC2)n1	V1R ag counter 27, CHO parental Ca 41 | V1R ag confirm inactive | OXTR ag counter inactive
CNC(=O)c1[nH]cnc1C(=O)Nc1ccccn1	V1R ag counter 43 | V1R ag confirm inactive | OXTR ag counter inactive
CCOC(=O)N1CCN(C(=O)c2ccc(N(C)S(=O)(=O)c3ccc(C)cc3)cc2)CC1	none
